# STAT3 inh – inhibitors of IL-6 induced STAT3 signaling; AID 862; U3A cells, IL-6 STAT3-luciferase reporter, luminescence; host cell line lacks STAT1; inhibition, % at 5.5 µM; 0.89% of 190,000 active;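 active = inhibition above the mean inhibition across all screened compounds plus 3 SD, cut at about 44% in these data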;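 note: 0% = DMSO only wells and 100% = 100 µM nifuroxazide control wells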
# NF-kB neuron act – NF-kB expression increase, human neuronal cells | fold change at 12.5 µM | 1.6% of 190,000 active | NF-kB reporter expression; stronger effect = higher value; in the data active = fold change above about 3.3
# STAT3 act – increases IL-6 driven STAT3 reporter signal. U3A cells, IL-6 STAT3-luciferase reporter, luminescence; 100% = signal with IL-6 EC80 alone. activation (% of control), % at 5.6 µM. 0.91% of 190,000 active;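 active = activation above the screen-wide mean of compound activation plus 3 SD, cut at about 130% in these data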;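 note: 0% = background luminescence of wells with medium and substrate only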
#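 Detection: reporter luminescence signal / Assay system: STAT1-lacking human U3A cells, STAT3 luciferase reporter / Incubation: compound pre-incubation 1 h before IL-6, then 6 h stimulation at 37 °C / Control set: IL-6-only high control / Read-out: % activation relative to IL-6 control / Probe or stimulus: Interleukin-6, 33 ng/mL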
# APP 5'UTR act – APP 5'UTR luciferase reporter activation; SH-SY5Y APP 5'UTR luciferase reporter, luminescence; zero percent = DMSO vehicle wells; activation, % at 2 µM; 1% of 190,000 active; AID 1276;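 active = activation above a set limit, based on mean plus 3 SD of controls, cut at about 140% in these data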
# STAT1 blocker – reduces IFN-gamma driven STAT1 reporter signal; 0.35% of 200,000 active; inhibition, % at 5.5 µM; AID 920; NIH 3T3 STAT1-luciferase reporter, luminescence;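 active = inhibition above a set limit, the mean inhibition across all tested compounds plus 3 SD, cut at about 34% in these data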;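 note: 0% = IFN-gamma with DMSO and 100% = IFN-gamma with 300 µM nifuroxazide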
# STAT1 act – increases IFN-gamma driven STAT1 reporter signal; NIH 3T3 STAT1-luciferase reporter, luminescence; 100% = IFN-gamma alone, no compound; activation (% of control), % at 5.5 µM; 2.6% of 200,000 active;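 active = activation above the screen-wide mean activation plus 3 SD, cut at about 130% in these data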;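 note: raw ratio to IFN-gamma control signal so 100% means no change and 0% no light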
# * marks the source's active call; other numbers are inactive results; . = no result given. This is a sample that favours compounds with a hit; in the whole collection about 4.9% have one here.
SMILES,STAT3 inh,NF-kB neuron act,STAT3 act,APP 5'UTR act,STAT1 blocker,STAT1 act
O=C(CSc1ccc(-c2ccccn2)nn1)c1ccccc1,3,1.6,102,39,-27,123
O=C(Oc1ccccc1/C=C\C(=O)c1cc2ccccc2o1)c1ccccc1,-4,5.7*,107,163*,16,86
CC(C)CC(C(=O)N1CCc2ccccc2C1)N1C(=O)c2ccccc2C1=O (stereo not drawn),-36,0.83,134*,-13,9,91
O=C(N/N=C/c1cccs1)C(=O)N1CCCC1,9,.,97,13,-13,112
Cc1ccc(O)c(/C=N/NC(=O)c2[nH]ncc2Br)c1,-5,8.1*,103,-2,-35,131*
Cc1nc2c(nnn2Cc2ccccc2)c(=O)[nH]1,9,0.85,101,1,-7,105
O=C1NC(=O)c2cc(NC(=O)C3COc4ccccc4O3)ccc21 (stereo not drawn),35,1.1,75,-7,3,97
CSc1ccccc1C(=O)C1CCCN(C(=O)CCN2CCCO2)C1 (stereo not drawn),11,1.1,100,16,-3,102
CC1=NN(c2ccccc2)C(=O)/C1=C\c1cc(C)n(-c2ccccc2)c1C,-12,0.82,105,50,-3,103
COc1ccc(N/N=C(C)/C(=N/O)C(=O)Nc2ccccc2)cc1,3,0.84,104,9,7,93
C/C=C/C(=O)OCC(=O)Nc1cc(-c2cc(C)c(C)cc2C)nn1-c1ccccc1,-12,0.97,109,5,6,94
CN1/C(=C\C(=O)c2cccnc2)Sc2ccccc21,6,2.8,97,127,-39,134*
COc1ccc(OC)c(NC(=O)c2ccc(CSc3ncccn3)cc2)c1,16,0.82,89,20,1,97
COc1ccc(-c2noc(-c3ccoc3C)n2)cc1OC,14,3.6*,93,61,-46,143*
Cc1nc(NCc2ccco2)c2c(C)c(C)sc2n1,-47,1.3,139*,-4,-72,193*
O=[N+]([O-])c1ccc(C2Nc3cccc4cccc(c34)N2)cc1,-36,0.87,134*,17,-3,103
Cc1nc2sc(-c3ccccc3)cc2c(=O)n1/N=C/N(C)C,21,2.4,90,103,-53,147*
O=C(Nc1ccc(NC(=O)c2cccs2)cc1Cl)c1ccco1,18,2.3,94,72,-35,131*
CCc1ccc(/C=C/C(=O)C2C(=O)c3ccccc3C2=O)cc1,52*,1.1,62,20,39*,65
CCN(CC)S(=O)(=O)c1ccc2c(c1)nc(CCC(=O)Nc1ccc3c(c1)OCO3)n2CC,24,1,85,12,-2,102
CC1(C)Cc2nc3sc4c(SCC(=O)NCc5ccco5)ncnc4c3cc2CO1,6,1.6,97,12,-26,124
Cc1cccc(OCC(=O)O/N=C(\N)Cc2ccc(Cl)cc2)c1,6,1.1,94,7,0,100
CCc1ccc(C(=O)/C=C/c2cnn(C)c2C)s1,2,11*,102,174*,-32,129*
O=C(CSc1nc(Nc2ccccc2)nc(N2CCOCC2)n1)Nc1ccccc1Cl,1,6.7*,103,-12,2,98
O=C(Nc1ccc(F)cc1)N1CCN(c2nc3ccccc3s2)CC1,46*,1.1,63,-11,7,93
Cc1cc(Cl)ccc1OCc1cn2cccnc2n1,17,3,91,94,-36,133*
Cc1ccc2c(Cl)c(C(=O)Nc3cc(C)on3)sc2c1,1,2.9,100,48,-35,132*
CCCOc1ccc(C(=O)Nn2c(C)nc3ccccc3c2=O)cc1,-3,1.5,104,-6,0,100
CNc1nc(CC(C)=O)ns1,5,1.4,98,-1,10,91
CN(C(=O)Nc1ccc(Cl)c(Cl)c1)c1ccccc1C(=O)O,6,1.1,93,-9,0,102

# Screens: PubChem BioAssay, several laboratories
